In ChEMBL document CHEMBL1153712, “Design, synthesis and bioactivity of catechin/epicatechin and 2-azetidinone derived chimeric molecules” (2009):
Activity calls are given as the source filed them. The calls are words filed in the database; no cut-off is given here.

Columns and labels:
[1] = system: Escherichia coli; assay: Antibacterial activity against Escherichia coli at 1 mmol after 48 hrs by disk diffusion assay; type: functional
Method in brief: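 Disc diffusion on agar. A colony was grown in nutrient broth for 2.5 h and spread over dried plates. Sterile 6 mm paper discs carried 1 mmol of compound. Plates were held at 37 °C and read at 48 h for inhibition-zone diameter. Controls were ampicillin (standard) and a DMSO-only disc.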

[2] = target: T1, Ribonuclease pancreatic (Bos taurus) (UniProt P61823); assay: Inhibition of bovine pancreatic RNase A assessed as degradation of 18s rRNA after 1 hr by agarose gel based assay
T1 sequence (whole entry): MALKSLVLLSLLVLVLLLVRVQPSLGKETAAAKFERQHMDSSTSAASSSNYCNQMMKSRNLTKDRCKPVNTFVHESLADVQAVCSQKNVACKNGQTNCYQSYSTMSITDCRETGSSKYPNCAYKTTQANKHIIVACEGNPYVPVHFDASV
Method in brief: (§1)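 Qualitative agarose-gel assay. RNase A was preincubated with compounds for 1 h at 37 °C. RNA substrate was then added and digested for 15 minutes. Samples were mixed with 40% sucrose and 0.25% bromophenol blue in 1× TAE and run on a 1.1% agarose gel. Degradation of 28S and 18S rRNA bands was scored.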

[3] = target: T1, Ribonuclease pancreatic (Bos taurus); assay: Inhibition of bovine pancreatic RNase A assessed as degradation of 28s rRNA after 1 hr by agarose gel based assay; method in brief: as §1

SMILES	Inhibition (qualitative, active/not active) [2]	inhibition [3]	Activity [1]	diameter of the inhibition zone (DIZ) [1]
COc1ccc([C@@H]2[C@H](CCN=[N+]=[N-])C(=O)N2c2ccccc2)cc1	–	–	inactive	–
COc1ccc([C@@H]2[C@H](CCO)C(=O)N2c2ccccc2)cc1	–	–	inactive	–
O=C1[C@@H](CCO)[C@@H](c2ccccc2)N1c1ccccc1	–	–	inactive	–
Oc1cc(O)c2c(c1)O[C@H](c1ccc(O)c(O)c1)[C@@H](O)C2	inactive	–	–	–
[N-]=[N+]=NCC[C@@H]1C(=O)N(c2ccccc2)[C@@H]1c1ccccc1	–	–	inactive	–

The next lines start with results.

Inhibition (qualitative, active/not active) [2]	inhibition [3]	SMILES	Activity [1]	diameter of the inhibition zone (DIZ) [1]
inactive	–	Oc1cc(O)c2c(c1)O[C@H](c1ccc(O)c(O)c1)[C@H](O)C2	–	–
Active	inactive	O=C1[C@@H](CCn2cc(CO[C@H]3Cc4c(O)cc(O)cc4O[C@@H]3c3ccc(O)c(O)c3)nn2)[C@@H](c2ccccc2)N1c1ccccc1 (mixture of isomers)	–	9 mm
Active	inactive	O=C1[C@@H](CCn2cc(CO[C@@H]3Cc4c(O)cc(O)cc4O[C@@H]3c3ccc(O)c(O)c3)nn2)[C@@H](c2ccccc2)N1c1ccccc1 (mixture of isomers)	–	9 mm
Active	inactive	COc1ccc([C@@H]2[C@H](CCn3cc(CO[C@H]4Cc5c(O)cc(O)cc5O[C@@H]4c4ccc(O)c(O)c4)nn3)C(=O)N2c2ccccc2)cc1 (mixture of isomers)	–	6 mm
Active	inactive	COc1ccc([C@@H]2[C@H](CCn3cc(CO[C@@H]4Cc5c(O)cc(O)cc5O[C@@H]4c4ccc(O)c(O)c4)nn3)C(=O)N2c2ccccc2)cc1 (mixture of isomers)	–	6 mm
